Laboratory results as given in PubChem BioAssay AID504623 (Broad Institute, 2011).
Records with an inconclusive call do not appear. Activity calls are given as the source filed them.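 Rule for the calls: active = mean replicate inhibition of at least 25% with at least 60% of replicates reaching that level; inconclusive = only one of the two criteria is met; inactive = neither criterion met.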

Tested on: SUM159 tumorsphere formation, imaging count, 8-9 days
Test: blockade of breast tumor sphere growth – imaging, SUM159 cells, single point, dry powder, orthogonal assay for breast cancer stem cell project, late-stage follow-up (AID 504623)
Details: at 25 µM; hits give high values
Method in brief: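 Material: SUM159 tumorsphere culture. Buffer or medium: medium plus 0.5% methylcellulose. Timing: 8-day incubation, 37 °C. Detection: Brightfield imaging at 2x, 9 sites/well. Format: Low-attachment wells.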

Structure (SMILES)	inhibition
CC(C)(C)c1ccc2c(c1)OC(C(=O)N/N=C/c1ccc[nH]1)CO2 (centres undefined)	34.1%
CC(C)(C)c1ccc(C2CC2C(=O)N/N=C/c2ccc[nH]2)cc1 (centres undefined)	62.8%
Cc1csc(NC(=O)c2ccc(COc3ccccc3)o2)n1	21.4% (inactive)
CC(C)c1ccc(/C=C/C(=O)Nc2ccccc2)cc1	62.4%
Cc1csc(NC(=O)c2ccc(COc3cccc(C#N)c3)o2)n1	44.2%
Cc1csc(NC(=O)c2ccc(COc3ccccc3F)o2)n1	4.83% (inactive)
CC(C)c1ccc(/C=C/C(=O)NC2=NCCS2)cc1	10.4% (inactive)
COc1cccc(OCc2ccc(C(=O)Nc3nc(C)cs3)o2)c1	-6.02% (inactive)
Cc1cc(Cl)ccc1OCC(=O)N/N=C/c1ccc[nH]1	3.98% (inactive)
O=C(COc1ccc(Cl)cc1Cl)N/N=C/c1ccc[nH]1	-22.3% (inactive)
O=C(/C=C/c1ccc(-c2ccccc2)cc1)NC1=NCCS1	4.08% (inactive)
O=C(COc1c(Cl)cc(Cl)cc1Cl)N/N=C/c1ccc[nH]1	-7.47% (inactive)
Cc1csc(NC(=O)c2ccc(COc3cccc(Cl)c3)o2)n1	19.5% (inactive)
Cc1csc(NC(=O)c2ccc(COc3cccc(OC(F)(F)F)c3)o2)n1	22.2% (inactive)
